Shown are actives, neighbours in structure and some others; about 2.7% of the full set was active somewhere.
CSN inh = blocks human CSN-mediated cullin deneddylation | inhibition, % at 12.5 µM | AID 651999 | Purified CSN, SCF-Nedd8-OG deneddylation, fluorescence polarization | Q92905 | 360,000 compounds, 0.38% hits;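 active means pattern-corrected inhibition above about 35%, with an unprinted fluorescence ratio check between 0.5 and 1.5, limit read from the data, passing the limit was not always enough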
Target sequence (Q92905 whole entry, looked up, one chain of several): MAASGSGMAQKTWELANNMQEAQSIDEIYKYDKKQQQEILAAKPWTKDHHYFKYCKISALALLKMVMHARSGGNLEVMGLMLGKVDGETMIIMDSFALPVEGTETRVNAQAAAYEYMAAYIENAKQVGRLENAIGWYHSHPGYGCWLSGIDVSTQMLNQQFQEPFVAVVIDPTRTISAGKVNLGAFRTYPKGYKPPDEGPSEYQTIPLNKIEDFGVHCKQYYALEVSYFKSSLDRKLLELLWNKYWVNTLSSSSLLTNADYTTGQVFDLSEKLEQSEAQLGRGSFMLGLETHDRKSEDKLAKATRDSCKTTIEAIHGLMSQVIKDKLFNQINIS
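Assay system: purified human Csn5 enzyme expressed in HEK293T cells; Input: 0.24 nM Csn5 enzyme, final concentration; Reagent: 10 nM SCFSkp2-Nedd8OG; Compound dosing: 12.5 µM single point; Times: reaction 90 min, room temperature; Technique: fluorescence polarization readout.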
Rpn11 inh = Rpn11 (human) deubiquitinase inhibition; O00487; human 26S proteasome, Ub4-pepOG fluorescence polarization; 20S core pre-blocked with epoxomicin; inhibition, % at 20 µM; 360,000 compounds, 0.59% hits;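 active means inhibition at 20 µM, scaled to each plate's controls, above about 33%, limit read from the data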
NadD inh = blocks S. aureus nicotinate mononucleotide adenylyltransferase. purified NadD enzyme, colorimetric absorbance read-out. inhibition, % at 20 µM. 360,000 compounds, 0.78% hits. AID 602399; in the data active means inhibition above about 26%
HNF4A DNA FP = change in binding of human HNF4 alpha to DNA; P41235; HNF4a-FITC DNA binding, fluorescence polarization, 1 h; activity change, % at 10 µM; 360,000 compounds, 0.3% hits; AID 1224865; in the data active means activity change above about 30%, passing the limit was not always enough
TPT1 inhibitor = inhibitors of Candida albicans tRNA 2'-phosphotransferase TPT1; recombinant caTPT1, FP RNA substrate dephosphorylation; inhibition, % at 5 µM; 300,000 compounds, 0.81% hits;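 active means inhibition above the mean of all tested compounds plus 3 SD, set per screening campaign, cut at about 24% in these data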
PP1 counter = counter-screen for PP5 inhibitors: inhibitors of human PP1-alpha; P62136; 320,000 compounds, 0.9% hits; inhibition, % at 6.7 µM; purified PP1alpha, OMFP fluorescence; AID 2235;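 active means inhibition above the mean inhibition of all tested compounds plus 3 SD, computed separately for each screening campaign, cut at about 15% in these data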
Target sequence (P62136 whole entry, looked up): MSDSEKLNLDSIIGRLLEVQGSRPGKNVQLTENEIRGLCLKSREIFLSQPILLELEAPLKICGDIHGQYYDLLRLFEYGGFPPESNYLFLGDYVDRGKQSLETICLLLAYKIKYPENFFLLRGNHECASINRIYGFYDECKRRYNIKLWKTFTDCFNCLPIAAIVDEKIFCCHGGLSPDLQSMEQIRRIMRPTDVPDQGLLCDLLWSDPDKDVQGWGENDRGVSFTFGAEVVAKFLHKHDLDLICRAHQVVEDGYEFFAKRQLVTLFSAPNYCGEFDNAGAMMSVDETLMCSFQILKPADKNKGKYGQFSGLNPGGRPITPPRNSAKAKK
NadD inh conf = confirmation of Staphylococcus aureus NadD inhibitors. shares compounds with NadD inh. purified S. aureus NadD, colorimetric enzyme assay. inhibition, % at 20 µM. 2,000 compounds, 13% hits. AID 624309; in the data active means inhibition mostly above about 42%, no sharp cut-off; inactive means mostly below about 42%
Of the large screens only hits and unclear results are named; the others gave an inactive call (follow-up assays come after a bar, where shown).

C[C@@H]1CN([C@H](C)CO)C(=O)CCCn2nncc2CO[C@@H]1CN(C)C(=O)Nc1ccnc(N2CCOCC2)c1	none (no result: TPT1 inhibitor, PP1 counter)
O=C(Nc1cccc(Cl)c1)c1nc[nH]c1C(=O)NCCCCNC(=O)c1[nH]cnc1C(=O)Nc1cccc(Cl)c1	NadD inh 31 (no result: TPT1 inhibitor, PP1 counter) | NadD inh conf inactive
N#C/C(=C/c1cn(-c2ccccc2)nc1-c1cccc(S(=O)(=O)N2CCCC2)c1)C(=O)NCc1ccco1	NadD inh 46, PP1 counter 16 | NadD inh conf 49
O=C(Nc1ccc(Cl)cc1)c1nc[nH]c1C(=O)NCCCCNC(=O)c1[nH]cnc1C(=O)Nc1ccc(Cl)cc1	NadD inh 30 (no result: TPT1 inhibitor, PP1 counter) | NadD inh conf inactive
CCC(C)C(=O)Nc1nc(C)c(-c2csc(Nc3cc(OC)ccc3OC)n2)s1 (centres undefined)	none
CCC(C)C(=O)Nc1nc(C)c(-c2csc(Nc3cc(Cl)ccc3OC)n2)s1 (centres undefined)	NadD inh 32.4 | NadD inh conf inactive
CCc1cccc(CC)c1NC(=O)C1SC(=Nc2ccccc2C)C(c2nc3ccccc3s2)=C1N (centres undefined)	NadD inh 31.6 (not shown: Rpn11 inh) | NadD inh conf inactive
COc1cccc(-c2nc(N3CCN(c4ccccc4)CC3)c3ccccc3n2)c1O	NadD inh 31 | NadD inh conf inactive
CCOc1ccc(N2CC(C(=O)NCC(=O)Nc3ccc(F)c(F)c3F)CC2=O)cc1 (centres undefined)	none (no result: TPT1 inhibitor)
CC(=O)Oc1ccc(/C=C2/Oc3ccccc3C2=O)cc1	none
C=CCn1c(SCC(=O)NC2CCCC2)nc2scc(-c3ccco3)c2c1=O	none
Cc1cc(C)n2nc(C(=O)N/N=C/c3c4ccccc4cc4ccccc34)nc2n1	NadD inh 29.1 | NadD inh conf inactive
CC(OC(=O)c1ccco1)C(=O)NCc1ccc2c(c1)OCO2 (centres undefined)	none
O=S1(=O)C[C@H](N2CCC(Cc3ccccc3)CC2)[C@@H](COCc2ccccc2)N1	none (no result: TPT1 inhibitor, PP1 counter)
O=C(O)CNS(=O)(=O)c1ccc2c(c1)Cc1cc(S(=O)(=O)NCC(=O)O)ccc1-2	none
Cc1ccsc1C(=O)NN=C1CCCCCC1	none
Cc1ccc(Cc2cnc(NC(=O)/C(C#N)=C/c3ccc(-c4ccccc4[N+](=O)[O-])o3)s2)cc1	NadD inh 29.1 | NadD inh conf inactive
NS(=O)(=O)c1ccc(CNC(=O)c2cc(-c3cccs3)nc3ccccc23)cc1	none
S=c1nc[nH]c2c1sc1nc(N3CCOCC3)c3c(c12)CCCC3	NadD inh 33 | NadD inh conf inactive
O=C(NC(=S)Nc1ccc(N2CCCC2)cc1)c1ccccc1[N+](=O)[O-]	NadD inh 33 | NadD inh conf inactive
COC(=O)c1cc(=O)nc(NN=Cc2ccc(C)cc2)s1	none (no result: TPT1 inhibitor, PP1 counter)
CCC(=O)N1CCN(c2ccc(NC(=S)NC(=O)c3cccc([N+](=O)[O-])c3)cc2)CC1	none
CCOc1ccc2nc(NC(=O)c3cccc(-c4cc5ccccc5oc4=O)c3)sc2c1	NadD inh 39 | NadD inh conf inactive
COc1ccc2nc(/C(C#N)=C\c3ccc(Oc4ccc([N+](=O)[O-])cn4)cc3)[nH]c2c1	NadD inh 34.5 | NadD inh conf inactive
COc1ccc(Cl)cc1Nc1nc(-c2sc(NC(=O)C(C)(C)C)nc2C)cs1	NadD inh 38.8 | NadD inh conf inactive
COC(=O)Cn1c(=NC(=O)c2cc(-c3cccs3)nc3ccccc23)sc2cc(S(N)(=O)=O)ccc21	NadD inh 31 (not shown: Rpn11 inh) | NadD inh conf inactive
CCOC(=O)/C=c1\s/c(=C\c2ccc3cc(OC)ccc3c2)c(=O)n1CC(=O)NCc1ccc2c(c1)OCO2	CSN inh 59.8, NadD inh 32.6 (not shown: Rpn11 inh) | NadD inh conf inactive
Cc1ccc2nc(/C(C#N)=C\c3ccc(Oc4ccc([N+](=O)[O-])cn4)cc3)[nH]c2c1	NadD inh 35.6 | NadD inh conf inactive
Cn1c(SCC(=O)N2c3ccccc3CCc3ccccc32)nnc1-c1cc2ccccc2cc1O	NadD inh 56 | NadD inh conf 52
CCCN1CCN(S(=O)(=O)c2ccc3c(c2)NC(=O)C(C)C(=O)N3)CC1 (centres undefined)	none
C[C@H]1CN([C@@H](C)CO)C(=O)c2cc(C#Cc3cccnc3)cnc2O[C@H]1CN(C)Cc1ccc(F)cc1	NadD inh 39.4 (no result: TPT1 inhibitor, PP1 counter) | NadD inh conf inactive
CN(C)C(CNC(=O)c1ccc(NC(=O)CC#N)cc1)c1ccccc1 (centres undefined)	none
COC(=O)[C@]12CCCCC=C1N(Cc1ccc(Cl)cc1Cl)C(=O)[C@H](CC(=O)NCc1ccc(OC)c(OC)c1)C2	none (no result: Rpn11 inh, TPT1 inhibitor, PP1 counter)
CCOc1ccc(C2NC(=O)C(C#N)=C(S)N2c2cccc(C)c2)cc1OC (centres undefined)	none
O=C(Nc1cccc(Cl)c1)c1nc[nH]c1C(=O)NCCN(CCNC(=O)c1[nH]cnc1C(=O)Nc1cccc(Cl)c1)CCNC(=O)c1[nH]cnc1C(=O)Nc1cccc(Cl)c1	NadD inh 59 (no result: TPT1 inhibitor, PP1 counter) | NadD inh conf inactive
CCn1c2ccccc2c2cc(NC(=O)c3coc(=O)c(Br)c3)ccc21	none
O=S(=O)(NC(CO)Cc1ccccc1)c1ccc(Br)cc1F (centres undefined)	none (no result: TPT1 inhibitor, PP1 counter)
COc1cccc(Nc2nc(-c3sc(NC(=O)c4ccco4)nc3C)cs2)c1	NadD inh 29.9 | NadD inh conf 41.9
Cc1cccc(/C=N/NC(=O)c2cc(-c3cccnc3)nc3c2c(C)nn3-c2ccccc2)c1	NadD inh 36.5 | NadD inh conf inactive
CCOc1ccccc1OCCCC(=O)NNC(=O)c1ccc(F)cc1	none (no result: TPT1 inhibitor, PP1 counter)
O=[N+]([O-])c1cc2c(c([N+](=O)[O-])c1)Nc1ccccc1O2	none (no result: TPT1 inhibitor, PP1 counter)
CCCCn1c(N)c(N(CCOC)C(=O)CCC2CCCCC2)c(=O)[nH]c1=O	none (no result: TPT1 inhibitor)
CCOc1ccc(CCN2C(=S)N([C@@H](Cc3ccc(O)cc3)CN3CCC[C@@H]3CN3C(=S)NC[C@@H]3Cc3ccc(O)cc3)C[C@@H]2Cc2ccc(O)cc2)cc1	NadD inh 36 (no result: Rpn11 inh, TPT1 inhibitor, PP1 counter) | NadD inh conf inactive
O=C(CCN1C(=O)/C(=C\c2ccccc2)SC1=S)N1CCCCC1	none
CCOc1ccc(CCN2C(=S)N([C@@H](CC(C)C)CN3CCC[C@@H]3CN3C(=S)NC[C@@H]3Cc3ccccc3)C[C@@H]2Cc2ccc(O)cc2)cc1	NadD inh 36 (no result: TPT1 inhibitor, PP1 counter) | NadD inh conf inactive

Bioassay records deposited in PubChem by several laboratories.
